Assay results taken from ChEMBL document CHEMBL5620421, “2,6-Disubstituted 7-(naphthalen-2-ylmethyl)-7H-purines as a new class of potent antitubercular agents inhibiting DprE1” (Eur J Med Chem, 2023).
In brackets after ≈: the same amount, converted by molar mass.

Columns and labels:
Format in all cases: functional
[1] = tested on: Mycobacterium tuberculosis; experiment: Antitubercular activity against Mycobacterium tuberculosis CNCTC My 331/88 (H37Rv) assessed as inhibition of bacterial growth measured after 14 days of incubation by Sulas semisynthetic medium based assay; conditions: 336 h, time 14 day
How it was run: (§1)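 Micromethod MIC in Sula's semisynthetic medium. MIC is the lowest concentration inhibiting >99% of the mycobacterial population. Isoniazid was the standard drug.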

[2] = tested on: Mycobacterium tuberculosis; experiment: Antitubercular activity against Mycobacterium tuberculosis CNCTC My 331/88 (H37Rv) assessed as inhibition of bacterial growth measured after 21 days of incubation by Sulas semisynthetic medium based assay; conditions: 504 h, time 21 day; how it was run: as §1
Mycobacterium avium [3] = experiment: Antitubercular activity against Mycobacterium avium CNCTC My 330/88 assessed as inhibition of bacterial growth measured after 14 days of incubation by Sulas semisynthetic medium based assay; conditions: CNCTC My 330/88, 336 h, time 14 day
How it was run: (§2)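 M. avium was tested by the micromethod in Sula's semisynthetic medium. Compounds in DMSO at 1000 to 0.5 μmol/L. Incubation at 37 °C, read at 14 and 21 days. MIC is the lowest concentration giving >99% growth inhibition.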

Mycobacterium avium [4] = experiment: Antitubercular activity against Mycobacterium avium CNCTC My 330/88 assessed as inhibition of bacterial growth measured after 21 days of incubation by Sulas semisynthetic medium based assay; conditions: CNCTC My 330/88, 504 h, time 21 day; how it was run: as §2
Mycobacterium kansasii [5] = experiment: Antitubercular activity against Mycobacterium kansasii CNCTC My 235/80 assessed as inhibition of bacterial growth measured after 7 days of incubation by Sulas semisynthetic medium based assay; conditions: CNCTC My 235/80, 168 h, time 7 day
How it was run: (§3)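 Micromethod in Sula's semisynthetic medium. MIC is the lowest concentration inhibiting >99% of the mycobacterial population. Isoniazid was the standard.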

Mycobacterium kansasii [6] = experiment: Antitubercular activity against Mycobacterium kansasii CNCTC My 235/80 assessed as inhibition of bacterial growth measured after 14 days of incubation by Sulas semisynthetic medium based assay; conditions: CNCTC My 235/80, 336 h, time 14 day; how it was run: as §3
Mycobacterium kansasii [7] = experiment: Antitubercular activity against Mycobacterium kansasii CNCTC My 235/80 assessed as inhibition of bacterial growth measured after 21 days of incubation by Sulas semisynthetic medium based assay; conditions: CNCTC My 235/80, 504 h, time 21 day; how it was run: as §3

SMILES | MIC99 [1] [µM] | MIC99 [2] [µM] | MIC99 (Mycobacterium avium [3]) [µM] | MIC99 (Mycobacterium avium [4]) [µM] | MIC99 (Mycobacterium kansasii [5]) [µM] | MIC99 (Mycobacterium kansasii [6]) [µM] | MIC99 (Mycobacterium kansasii [7]) [µM]
Clc1ncnc2ncn(Cc3ccc4ccccc4c3)c12 | 125 (≈ 36.8 µg/mL) | 125 (≈ 36.8 µg/mL) | > 1000 | > 1000 | 1000 (≈ 295 µg/mL) | > 1000 | > 1000
COc1ccc(Cn2cnc3c(=O)[nH]c(N4CCOCC4)nc32)cc1 | > 500 | > 500 | > 500 | > 500 | > 500 | > 500 | > 500
O=c1[nH]c(N2CCOCC2)nc2c1ncn2Cc1ccc(Cl)cc1 | > 500 | > 500 | > 500 | > 500 | > 500 | > 500 | > 500
Oc1nc(N2CCOCC2)nc2ncn(Cc3ccccc3)c12 | > 500 | > 500 | > 500 | > 500 | > 500 | > 500 | > 500
O=c1[nH]c(NC2CCC2)nc2ncn(Cc3ccc4ccccc4c3)c12 | > 500 | > 500 | > 500 | > 500 | > 500 | > 500 | > 500
CC(C)c1ccc(Cn2cnc3c(=O)[nH]c(N4CCOCC4)nc32)cc1 | 125 (≈ 44.2 µg/mL) | > 250 | > 250 | > 250 | > 250 | > 250 | > 250
O=c1[nH]c(N2CCOCC2)nc2c1ncn2Cc1ccc2ccccc2c1 | > 250 | > 250 | > 250 | > 250 | > 250 | > 250 | > 250
CN(C)CCNc1nc(N2CCOCC2)nc2ncn(Cc3ccc4ccccc4c3)c12 | 32 (≈ 13.8 µg/mL) | 64 (≈ 27.6 µg/mL) | 500 (≈ 216 µg/mL) | 500 (≈ 216 µg/mL) | 64 (≈ 27.6 µg/mL) | 125 (≈ 53.9 µg/mL) | 125 (≈ 53.9 µg/mL)
c1ccc2cc(Cn3cnc4nc(N5CCOCC5)nc(N5CCOCC5)c43)ccc2c1 | 125 (≈ 53.8 µg/mL) | 125 (≈ 53.8 µg/mL) | 250 (≈ 108 µg/mL) | 500 (≈ 215 µg/mL) | 125 (≈ 53.8 µg/mL) | 125 (≈ 53.8 µg/mL) | 250 (≈ 108 µg/mL)
CN1CCN(c2nc3ncn(Cc4ccc5ccccc5c4)c3c(=O)[nH]2)CC1 | 250 (≈ 93.6 µg/mL) | 500 (≈ 187 µg/mL) | > 500 | > 500 | 250 (≈ 93.6 µg/mL) | 500 (≈ 187 µg/mL) | 500 (≈ 187 µg/mL)
COCCN(C)c1nc2ncn(Cc3ccc4ccccc4c3)c2c(=O)[nH]1 | > 500 | > 500 | > 500 | > 500 | > 500 | > 500 | > 500
O=c1[nH]c(NC2CC2)nc2ncn(Cc3ccc4ccccc4c3)c12 | > 500 | > 500 | > 500 | > 500 | > 500 | > 500 | > 500
COc1cccc(Cn2cnc3c(=O)[nH]c(N4CCOCC4)nc32)c1 | > 500 | > 500 | > 500 | > 500 | > 500 | > 500 | > 500
O=c1[nH]c(N2CCOCC2)nc2ccn(Cc3ccc4ccccc4c3)c12 | > 500 | > 500 | > 500 | > 500 | > 500 | > 500 | > 500
O=c1[nH]cnc2ncn(Cc3ccc4ccccc4c3)c12 | > 500 | > 500 | > 500 | > 500 | 125 (≈ 34.5 µg/mL) | > 500 | > 500
O=c1[nH]c(N2CCOCC2)nc2c1ncn2Cc1ccccc1 | > 500 | > 500 | > 500 | > 500 | > 500 | > 500 | > 500
